In ChEMBL document CHEMBL1128300, “Synthesis and in vivo evaluation of prodrugs of 9-[2-(phosphonomethoxy)ethoxy]adenine” (J Med Chem, 1995):

Experiments:
Mus musculus [1] = assay: Concentration of the 9-[2-(Phosphonomethoxy)ethoxy]adenine in the blood following oral administration in mice; type: ADME, organism-based; parameters: unit not given here; conditions: in vivo
How it was run: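 Single 0.2 mmol/kg oral gavage dose to female BALB/c mice fasted 16 h, vehicle 1% carboxymethyl cellulose plus 1% Tween 80 in water. At each time point blood from three mice pooled, deproteinized with ice-cold ethanol at -20 °C, and parent phosphonate quantified by C18 HPLC with a gradient from pH 2.6 phosphate ion-pair buffer to 80% methanol.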

Mus musculus [2] = assay: % bioavailability in mice after oral administration of prodrug; type: ADME, organism-based; conditions: in vivo
How it was run: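 Female BALB/c mice, fasted 16 h, single oral gavage 0.2 mmol/kg in 1% carboxymethyl cellulose plus 1% Tween 80 in water. Blood from three mice per time point pooled, ethanol-deproteinized, analysed by reversed-phase C18 HPLC (ion-pair phosphate buffer pH 2.6 / methanol gradient). Bioavailability as oral AUC of released parent phosphonate expressed as percent of intravenous AUC of its sodium salt.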

[3] = system: Human immunodeficiency virus 1; assay: Inhibitory activity against HIV-1, in peripheral blood lymphocytes
[4] = system: Human immunodeficiency virus 2; assay: Inhibitory activity against HIV-2, in peripheral blood lymphocytes
[5] = system: Feline immunodeficiency virus; assay: Inhibitory activity against Feline immunodeficiency virus.; type: functional, organism-based
[6] = system: Simian immunodeficiency virus; assay: Inhibitory activity against Simian immunodeficiency virus.; type: functional, organism-based

Structure (SMILES) | AUC (Mus musculus [1]) | F% (Mus musculus [2]) [%] | further results
CC(=O)Oc1ccccc1OP(=O)(COCCOn1cnc2c(N)ncnc21)Oc1ccccc1OC(C)=O | 5 | 10 | 
COc1ccc(OP(=O)(COCCOn2cnc3c(N)ncnc32)Oc2ccc(OC)cc2)cc1 | 5 | 10 | 
Nc1ncnc2c1ncn2OCCOCP(=O)(Oc1ccc(Br)cc1)Oc1ccc(Br)cc1 | 3 | 6 | 
Nc1ncnc2c1ncn2OCCOCP(=O)(OCCBr)OCCBr | 4 | 8 | 
Nc1ncnc2c1ncn2OCCOCP(=O)(Oc1ccccc1)Oc1ccccc1 | 13 | 26 | 
Cc1ccccc1OP(=O)(COCCOn1cnc2c(N)ncnc21)Oc1ccccc1C | 11 | 22 | 
CC(=O)OCc1ccc(OP(=O)(COCCOn2cnc3c(N)ncnc32)Oc2ccc(COC(C)=O)cc2)cc1 | 0 | 0 | 
Nc1ncnc2c1ncn2OCCOCP(=O)(OCC(Cl)Cl)OCC(Cl)Cl | 3 | 6 | 
CCOCCOP(=O)(COCCOn1cnc2c(N)ncnc21)OCCOCC | 0 | 0 | 
Nc1ncnc2c1ncn2OCCOCP(=O)(O)O |  |  | IC50 [3]: 0.2 µM; IC50 [4]: 0.3 µM; IC50 [5]: 1.7 µM; IC50 [6]: 3 µM
COP(=O)(COCCOn1cnc2c(N)ncnc21)OC | 0 | 0 | 
CC(C)(C)OC(=O)c1ccc(OP(=O)(COCCOn2cnc3c(N)ncnc32)Oc2ccc(C(=O)OC(C)(C)C)cc2)cc1 | 0 | 0 | 
CCCCOP(=O)(COCCOn1cnc2c(N)ncnc21)OCCCC | 0 | 0 | 
CC(C)OP(=O)(COCCOn1cnc2c(N)ncnc21)OCC(=O)OC(C)(C)C (stereo unspecified) | 0 | 0 | 
CC(OC(=O)C(C)(C)C)OP(=O)(COCCOn1cnc2c(N)ncnc21)OC(C)OC(=O)C(C)(C)C (stereo unspecified) | 37 | 74 | 
CCOP(=O)(COCCOn1cnc2c(N)ncnc21)OCC | 4 | 8 | 
CC(=O)Oc1ccc(OP(=O)(COCCOn2cnc3c(N)ncnc32)Oc2ccc(OC(C)=O)cc2)cc1 | 4 | 8 | 
Cl.Nc1ncnc2c1ncn2OCCOCP(=O)(Oc1ccccc1)Oc1ccccc1 | 25 | 50 | 

More lines, main results first:

AUC (Mus musculus [1]) | F% (Mus musculus [2]) [%] | Structure (SMILES) | further results
1 | 2 | Nc1ncnc2c1ncn2OCCOCP(=O)(OCc1ccc(Br)cc1)OCc1ccc(Br)cc1 | 
4 | 8 | CC(=O)Oc1ccc(COP(=O)(COCCOn2cnc3c(N)ncnc32)OCc2ccc(OC(C)=O)cc2)cc1 | 
15 | 30 | CC(C)(C)C(=O)OCOP(=O)(COCCOn1cnc2c(N)ncnc21)OCOC(=O)C(C)(C)C | 
0 | 0 | CC(C)(CCl)C(=O)OCOP(=O)(COCCOn1cnc2c(N)ncnc21)OCOC(=O)C(C)(C)CCl | 
2 | 4 | Nc1ncnc2c1ncn2OCCOCP(=O)(OCc1ccccc1)OCc1ccccc1 | 
0.5 | 1 | CC(C)C(=O)Oc1ccc(COP(=O)(COCCOn2cnc3c(N)ncnc32)OCc2ccc(OC(=O)C(C)C)cc2)cc1 | 
12 | 24 | CC(OC(=O)C(C)C)OP(=O)(COCCOn1cnc2c(N)ncnc21)OC(C)OC(=O)C(C)C (stereo unspecified) | 
5 | 10 | CC(C)OP(=O)(COCCOn1cnc2c(N)ncnc21)OC(C)C | 
4 | 8 | Nc1ncnc2c1ncn2OCCOCP(=O)(OCc1ccc(Cl)cc1)OCc1ccc(Cl)cc1 | 
